Variants at the floor of the assay were thinned out.
B1: tRNA (parent)
chain: GUUCCGUUGGCGUAAUGGUAACGCGUCUCCCUCCUAAGGAGAAGACUGCGGGUUCGAGUCCCGUACGGAACG

Variants of: B1
Assay: yeast fitness relative to wild type (ratio to wild type); higher = fitter; tRNA-Arg(CCU), competitive growth, 37 C, YPD
Summary of the method: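 Genotype frequency changes were the basis for Darwinian fitness relative to wild type. The frequencies came from 100-nucleotide paired-end sequencing of gene amplicons from the start population and each end population of pooled yeast strains with tRNA-Arg(CCU) gene variants at the native locus. Competition ran in YPD at 37°C for 24 hours in six replicates, genotypes needed ≥ 100 starting reads, and estimates < 0.5 were set to 0.5.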

Variant | yeast fitness
GUUCCGUUGGCGUAAUGGUAACGCGUAACGCUCCUAAGGAGAAGACUGCGGGUUCGAGUCCCGUACAGAACG [C27A U28A C30G G67A] | 0.587
GUUCCGUUGGCGUAAUGGUAACGCGUACCCCUCCUAAGGAGAAGACUGCGGGUUCGAGUCCCGUACGGAACG [C27A U28C] | 0.775
GUUCCGUUGGCGUAAUGGUAACGCGUAGCCCUCCUAAGGAGAAGACUGCGGGUUCGAGUCCCGCACGGAACG [C27A U28G U64C] | ≤ 0.5
GUUCCGUUGGCGUAAUGGUAACGCGUAUCCCGCCUAAGGAGAAGACUGCGGGUUCGAGUCCCGUACGGAACG [C27A U32G] | 0.595
GUUCCGUUGGCGUAAUGGUAACGCGUAUCCCGCCUAAGGAGAAGACUGCGGGUUCGAGUCCUGUACGGACCG [C27A U32G C62U A70C] | 0.547
GUUCCGUUGGCGUAAUGGUAACGCGUAUCCCUCCCAAGGAGUAGACUGCGGGUUCGAGUCCCGUACGGGACG [C27A U35C A42U A69G] | ≤ 0.5
GUUCCGUUGGCGUAAUGGUAACGCGUAUCCCUCCCAAGGAGUAGACUGCGGGUUAGAGUCCCGUACGGAACG [C27A U35C A42U C55A] | ≤ 0.5
GUUCCGUUGGCGUAAUGGUAACGCGUAUCCCUCCCAAGGAGAAGACUGCGGGUUCGCGUCCCGUACGGAACG [C27A U35C A57C] | 0.619
GUUCCGUUGGCGUAAUGGUAACGCGUAUCCCUCCUAAGGAGAAGACAGCGGGUUCCAGUCCCGUACGGAACG [C27A U47A G56C] | 0.694
GUUCCGUUGGCGUAAUGGUAACGCGUAUCCCUCCUAAGGAGAAGACAGCGGGUUCCAGUCCCGUACGGCACG [C27A U47A G56C A69C] | 0.894
GUUCCGUUGGCGUAAUGGUAACGCGUAUCCCUCCUAAGGAGAAGACCGCGGGUUCGAGUCCCGUACGGAACG [C27A U47C] | 0.975
GUUCCGUUGGCGUAAUGGUAACGCGUAUCCCUCCUAAGGAGAAGACCGCGGGUUCGAGUCCCGCACGGACCG [C27A U47C U64C A70C] | 0.535
GUUCCGUUGGCGUAAUGGUAACGCGUAUCCCUCCUAAGGAGAAGACGGCGGGUUCGAGUCCCGUACGGCACG [C27A U47G A69C] | ≤ 0.5
GUUCCGUUGGCGUAAUGGUAACGCGUAUCCCUCCUAAGGAGAAGACUGCGGGAUCGACUCCCGUACGGACCG [C27A U53A G58C A70C] | 0.57
GUUCCGUUGGCGUAAUGGUAACGCGUAUCCCUCCUAAGGAGAAGACUGCGGGGUCGAGUCCCGUACGGAACG [C27A U53G] | 0.651
GUUCCGUUGGCGUAAUGGUAACGCGUAUCCCUCCUAAGGAGAAGACUGCGGGUACGAGUCCCGUACGGAACG [C27A U54A] | 0.727
GUUCCGUUGGCGUAAUGGUAACGCGUAUCCCUCCUAAGGAGAAGACUGCGGGUACGAGUCCCGUUUGGAACG [C27A U54A A65U C66U] | ≤ 0.5
GUUCCGUUGGCGUAAUGGUAACGCGUAUCCCUCCUAAGGAGAAGACUGCGGGUCCGAGUCCCGUACGGAACG [C27A U54C] | 0.991
GUUCCGUUGGCGUAAUGGUAACGCGUAUCCCUCCUAAGGAGAAGACUGCGGGUUCGAGACCCGUACGGAACG [C27A U59A] | 0.876

Variant | yeast fitness
GUUCCGUUGGCGUAAUGGUAACGCGUAUCCCUCCUAAGGAGAAGACUGCGGGUUCGAGCCCAGUACGGAACG [C27A U59C C62A] | ≤ 0.5
GUUCCGUUGGCGUAAUGGUAACGCGUAUCCCUCCUAAGGAGAAGACUGCGGGUUCGAGUCCCGAACGGCACG [C27A U64A A69C] | 0.703
GUUCCGUUGGCGUAAUGGUAACGCGUAUCCCUCCUAAGGAGAAGACUGCGGGUUCGAGUCCCGAACGCAACG [C27A U64A G68C] | ≤ 0.5
GUUCCGUUGGCGUAAUGGUAACGCGUAUCCCUCCUAAGGAGAAGACUGCGGGUUCGAGUCCCGCACGGAACG [C27A U64C] | 0.943
GUUCCGUUGGCGUAAUGGUAACGCGUGUCCCUCCUCAGGAGUAGACUGCGGGUUCGAGUCCCGUAUGGAACG [C27G A36C A42U C66U] | ≤ 0.5
GUUCCGUUGGCGUAAUGGUAACGCGUGUCCCUCCUGAGGAGAAGACUGCGGGUUCGAGUCCCGUACGGAACG [C27G A36G] | 0.542
GUUCCGUUGGCGUAAUGGUAACGCGUGUCCCUCCUGAGGGGAAGACUGCGGGUUCGAGUCCCGUACGGCACG [C27G A36G A40G A69C] | ≤ 0.5
GUUCCGUUGGCGUAAUGGUAACGCGUGUCCCUCCUGAGGGGAAGACUGCGGGUUCGAGUCCCGUACGGUACG [C27G A36G A40G A69U] | ≤ 0.5
GUUCCGUUGGCGUAAUGGUAACGCGUGUCCCUCCUGAGGAGAAGACUGCGGGUUCGAGUCCCGUACGGUACG [C27G A36G A69U] | 0.641
GUUCCGUUGGCGUAAUGGUAACGCGUGUCCCUCCUGAGGAGAAGACUGCGGGUUCGAGUCCCGUACGGAUCG [C27G A36G A70U] | ≤ 0.5
GUUCCGUUGGCGUAAUGGUAACGCGUGUCCCUCCUGAGGAGAAGACUGCGGGUUCGAGUCACGUUCGGAACG [C27G A36G C61A A65U] | ≤ 0.5
GUUCCGUUGGCGUAAUGGUAACGCGUGUCCCUCCUGAGGAGAAGACUGCGGGUUCGAGUCCCGUAGGGAACG [C27G A36G C66G] | 0.548
GUUCCGUUGGCGUAAUGGUAACGCGUGUCCCUCCUGAGGAGAAGACUGCGGGUUCGAGUCCCCUAUGGAACG [C27G A36G G63C C66U] | ≤ 0.5
GUUCCGUUGGCGUAAUGGUAACGCGUGUCCCUCCUUAGGAGAAGACUGCGGGUUCGAGUCCCGUACGGAACG [C27G A36U] | 0.666
GUUCCGUUGGCGUAAUGGUAACGCGUGUCCCUCCUUAGGAGAAGUCUGCGGGUUCGAGUCCCGUACGGCACG [C27G A36U A45U A69C] | 0.577
GUUCCGUUGGCGUAAUGGUAACGCGUGUCCCUCCUUAGGAGAAGACUGCGGGUUCGAGUCCCGUACGGCACG [C27G A36U A69C] | ≤ 0.5
GUUCCGUUGGCGUAAUGGUAACGCGUGUCCCUCCUUAGGAGAAGAUUGCGGGUUCGAGUCCCGUACAGAACG [C27G A36U C46U G67A] | 0.54
GUUCCGUUGGCGUAAUGGUAACGCGUGUCCCUCCUUAGCAGAAGACUGCGGGUUCGAGUCCCGUACGGCACG [C27G A36U G39C A69C] | 0.548
GUUCCGUUGGCGUAAUGGUAACGCGUGUCCCUCCUUAGCAGAAGACUGCGGGUUCGAGUCCCGUACGCAACG [C27G A36U G39C G68C] | 0.533

— the RNAGym collection of RNA variant scans (doi:10.1126/science.aae0568)
